Reference: ChEMBL document CHEMBL1806459, “Discovery of N-(1-ethylpropyl)-[3-methoxy-5-(2-methoxy-4-trifluoromethoxyphenyl)-6-methyl-pyrazin-2-yl]amine 59 (NGD 98-2): an orally active corticotropin releasing factor-1 (CRF-1) receptor antagonist” (J Med Chem, 2011)
Active and inactive are the calls of the source. The rule behind the calls is not given here.

Columns and labels:
[1] = Plasma protein binding in human; format: ADME, cell-free; conditions: read-out: PPB (converted)
How it was run: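 Binding to human plasma protein measured as percent bound.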

[2] = target: T1, Corticotropin-releasing factor receptor 1 (Homo sapiens, UniProt P34998); test: Displacement of [125I]-sauvagine from human CRF-1 receptor expressed in human IMR-32 cells after 2 hrs by scintillation counting; format: cell-based
T1 sequence (P34998 whole entry): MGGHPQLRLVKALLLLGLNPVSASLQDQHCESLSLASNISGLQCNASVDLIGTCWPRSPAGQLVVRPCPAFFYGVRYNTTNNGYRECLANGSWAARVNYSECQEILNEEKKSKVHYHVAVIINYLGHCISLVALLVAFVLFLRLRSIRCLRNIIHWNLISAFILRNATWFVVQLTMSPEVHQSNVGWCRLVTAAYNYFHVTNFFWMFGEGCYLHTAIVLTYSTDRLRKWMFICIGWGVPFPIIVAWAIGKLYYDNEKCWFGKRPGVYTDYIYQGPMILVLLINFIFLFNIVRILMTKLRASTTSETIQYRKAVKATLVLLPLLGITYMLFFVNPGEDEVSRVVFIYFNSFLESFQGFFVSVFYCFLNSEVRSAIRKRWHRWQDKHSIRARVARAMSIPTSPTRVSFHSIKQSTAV
How it was run: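 Competition binding against 125I-sauvagine on membrane preparations from IMR-32 human neuroblastoma cells, which express CRF-1 endogenously. Modified from a published method.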

[3] = target: T1, Corticotropin-releasing factor receptor 1; test: Inhibition of human CRF-1 receptor expressed in human IMR-32 cells assessed as effect on cAMP production by ELISA in presence of 3 nM CRF; format: functional, cell-based
[4] = Inhibition of Sodium channel site 2 at 4 uM
How it was run: (§1)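 Single-concentration screen within a 69-target selectivity panel. The test concentration was 4 μM, a level set by the compound's limited aqueous solubility.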

[5] = target: Type-2 angiotensin II receptor (Homo sapiens) (UniProt P50052); test: Inhibition of angiotensin AT2 receptor at 4 uM; how it was run: as §1
Type-2 angiotensin II receptor (Homo sapiens), sequence (P50052 whole entry): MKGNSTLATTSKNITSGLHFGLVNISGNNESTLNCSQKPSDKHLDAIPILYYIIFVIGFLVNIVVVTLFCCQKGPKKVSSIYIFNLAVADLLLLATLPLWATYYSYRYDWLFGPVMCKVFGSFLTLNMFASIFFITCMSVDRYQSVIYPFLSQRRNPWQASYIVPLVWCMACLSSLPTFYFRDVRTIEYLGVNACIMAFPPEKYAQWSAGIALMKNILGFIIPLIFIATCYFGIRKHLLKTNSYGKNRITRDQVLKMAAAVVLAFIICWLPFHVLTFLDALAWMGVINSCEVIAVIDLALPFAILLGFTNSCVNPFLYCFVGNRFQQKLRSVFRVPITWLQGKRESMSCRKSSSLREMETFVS

[6] = system: Rattus norvegicus; test: Antihyperlocomotion activity in Wistar rat assessed as decrease in CRF-induced hyperlocomotion at 10 mg/kg, po administered 3 hrs before CRF challenge measured after 1 hr; format: functional, organism-based; design: dose 10 mg/kg
How it was run: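 Rats received 0.3 μg CRF intracerebroventricularly, with oral pretreatment 3 h before in vehicle TPGS. Readout was movement time (locomotor activity), compared against TPGS/CRF controls.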

[7] = system: Rattus norvegicus; test: Toxicity in Sprague-Dawley rat assessed as effect on vertical activity at 3 mg/kg, po measured after 3 hrs for 1 hr; format: organism-based; design: dose 3 mg/kg, route oral; conditions: in vivo
How it was run: (§2)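 Rats not habituated to the test environment, dosed orally at 3, 10 and 30 mg/kg. Spontaneous locomotor activity recorded after dosing: horizontal activity as movement time, plus vertical activity (rearing). Test run to exclude sedation.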

[8] = target: 5-hydroxytryptamine receptor 7 (Homo sapiens) (UniProt P34969); test: Inhibition of Serotonin 5HT7 receptor at 4 uM; how it was run: as §1
[9] = target: 5-hydroxytryptamine receptor 5A (Homo sapiens) (UniProt P47898); test: Inhibition of Serotonin 5HT5A receptor at 4 uM; how it was run: as §1
5-hydroxytryptamine receptor 5A (Homo sapiens), sequence (P47898 whole entry): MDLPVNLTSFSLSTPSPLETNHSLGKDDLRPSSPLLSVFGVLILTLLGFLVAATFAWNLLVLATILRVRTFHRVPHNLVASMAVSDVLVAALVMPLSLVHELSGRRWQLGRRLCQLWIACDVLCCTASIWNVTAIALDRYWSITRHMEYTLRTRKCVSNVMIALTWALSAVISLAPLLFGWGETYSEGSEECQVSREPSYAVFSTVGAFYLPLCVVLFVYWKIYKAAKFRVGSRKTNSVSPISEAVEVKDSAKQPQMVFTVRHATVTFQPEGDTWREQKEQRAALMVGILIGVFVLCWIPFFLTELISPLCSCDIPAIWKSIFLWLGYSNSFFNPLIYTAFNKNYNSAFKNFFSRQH

[10] = Inhibition of phosphodiesterase 2 at 4 uM; how it was run: as §1
[11] = Inhibition of AMPA receptor at 4 uM
How it was run: (§3)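 Selectivity panel of 69 targets, test compound at 4 μM, a level set by aqueous solubility limits; percent inhibition recorded per target.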

[12] = target: Substance-K receptor (Homo sapiens) (UniProt P21452); test: Inhibition of Neurokinin NK2 receptor at 4 uM; how it was run: as §1
[13] = Inhibition of phosphodiesterase 4 at 4 uM; how it was run: as §1
[14] = target: Adenosine receptor A1 (Homo sapiens) (UniProt P30542); test: Inhibition of adenosine A1 receptor at 4 uM; how it was run: as §1
Adenosine receptor A1 (Homo sapiens), sequence (P30542 whole entry): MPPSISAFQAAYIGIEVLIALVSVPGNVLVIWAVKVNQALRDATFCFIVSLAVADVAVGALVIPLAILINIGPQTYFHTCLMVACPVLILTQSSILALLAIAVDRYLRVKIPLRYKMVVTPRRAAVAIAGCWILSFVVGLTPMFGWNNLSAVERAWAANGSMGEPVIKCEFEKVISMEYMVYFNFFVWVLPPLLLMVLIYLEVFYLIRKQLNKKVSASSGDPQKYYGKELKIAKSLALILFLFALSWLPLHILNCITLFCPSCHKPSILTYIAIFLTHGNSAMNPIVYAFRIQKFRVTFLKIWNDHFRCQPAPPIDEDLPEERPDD

[15] = target: Beta-1 adrenergic receptor (Homo sapiens) (UniProt P08588); test: Inhibition of adrenergic beta 1 receptor at 4 uM; how it was run: as §1
[16] = target: Beta-2 adrenergic receptor (Homo sapiens) (UniProt P07550); test: Inhibition of adrenergic beta 2 receptor at 4 uM; how it was run: as §1
[17] = target: hERG (KCNH2) (Homo sapiens, UniProt Q12809); test: Inhibition of human ERG expressed in african green monkey COS7 cells at 3 uM by electrophysiological assay; format: cell-based; conditions: COS-7 cells (African green monkey) expressing human ERG
hERG (KCNH2), sequence (Q12809 whole entry): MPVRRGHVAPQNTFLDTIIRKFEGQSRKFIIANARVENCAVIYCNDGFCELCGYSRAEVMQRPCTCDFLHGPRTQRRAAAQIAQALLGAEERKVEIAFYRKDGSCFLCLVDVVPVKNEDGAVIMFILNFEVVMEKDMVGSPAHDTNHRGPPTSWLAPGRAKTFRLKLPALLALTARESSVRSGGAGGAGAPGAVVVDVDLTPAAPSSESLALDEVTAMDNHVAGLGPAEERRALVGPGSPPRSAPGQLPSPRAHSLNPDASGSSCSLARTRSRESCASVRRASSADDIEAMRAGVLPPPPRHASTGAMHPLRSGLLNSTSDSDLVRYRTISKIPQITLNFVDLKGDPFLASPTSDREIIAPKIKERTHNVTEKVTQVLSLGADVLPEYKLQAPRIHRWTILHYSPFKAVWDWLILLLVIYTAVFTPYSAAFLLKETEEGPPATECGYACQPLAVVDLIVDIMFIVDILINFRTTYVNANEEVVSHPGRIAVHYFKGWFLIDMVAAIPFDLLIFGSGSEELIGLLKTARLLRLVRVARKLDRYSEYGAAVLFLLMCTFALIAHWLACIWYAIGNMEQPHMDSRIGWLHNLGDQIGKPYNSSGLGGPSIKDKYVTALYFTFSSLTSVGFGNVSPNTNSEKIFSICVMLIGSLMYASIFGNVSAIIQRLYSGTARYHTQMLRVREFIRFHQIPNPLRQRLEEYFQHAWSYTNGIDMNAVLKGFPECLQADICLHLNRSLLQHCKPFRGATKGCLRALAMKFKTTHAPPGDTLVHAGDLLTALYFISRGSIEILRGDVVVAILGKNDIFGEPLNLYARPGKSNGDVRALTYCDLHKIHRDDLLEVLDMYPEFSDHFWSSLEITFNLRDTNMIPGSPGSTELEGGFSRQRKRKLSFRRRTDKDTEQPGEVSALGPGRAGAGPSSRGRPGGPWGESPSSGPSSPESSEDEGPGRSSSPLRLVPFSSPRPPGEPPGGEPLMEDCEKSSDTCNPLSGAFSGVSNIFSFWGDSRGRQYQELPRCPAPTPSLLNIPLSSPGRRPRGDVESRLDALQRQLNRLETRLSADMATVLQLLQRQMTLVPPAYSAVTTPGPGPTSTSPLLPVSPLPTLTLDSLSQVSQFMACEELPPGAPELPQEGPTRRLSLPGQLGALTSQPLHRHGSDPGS

[18] = system: Rattus norvegicus; test: AUC (0 to 24 hrs) in rat at 10 mg/kg, po; format: ADME, organism-based, Plasma; design: time < 24 hr, dose 10 mg/kg, route oral; conditions: in vivo
[19] = Inhibition of KATP channel at 4 uM; how it was run: as §3
[20] = target: D(3) dopamine receptor (Homo sapiens) (UniProt P35462); test: Inhibition of dopamine D3 receptor at 4 uM; how it was run: as §1
D(3) dopamine receptor (Homo sapiens), sequence (P35462 whole entry): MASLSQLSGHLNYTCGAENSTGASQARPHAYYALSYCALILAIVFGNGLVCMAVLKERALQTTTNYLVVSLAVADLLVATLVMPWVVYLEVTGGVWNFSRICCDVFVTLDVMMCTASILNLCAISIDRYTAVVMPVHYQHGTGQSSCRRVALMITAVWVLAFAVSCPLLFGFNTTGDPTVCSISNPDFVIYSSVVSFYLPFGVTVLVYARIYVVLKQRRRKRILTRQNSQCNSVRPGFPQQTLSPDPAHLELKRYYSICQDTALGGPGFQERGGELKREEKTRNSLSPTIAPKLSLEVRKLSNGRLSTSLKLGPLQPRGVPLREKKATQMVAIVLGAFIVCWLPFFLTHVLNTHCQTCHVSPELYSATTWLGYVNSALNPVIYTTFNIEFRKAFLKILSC

[21] = target: Corticotropin-releasing factor receptor 1 (Homo sapiens) (UniProt P34998); conditions: IMR-32, 10 uM
[22] = target: Glucocorticoid receptor (Homo sapiens) (UniProt P04150); test: Inhibition of glucocorticoid receptor at 4 uM; how it was run: as §1
Glucocorticoid receptor (Homo sapiens), sequence (P04150 whole entry): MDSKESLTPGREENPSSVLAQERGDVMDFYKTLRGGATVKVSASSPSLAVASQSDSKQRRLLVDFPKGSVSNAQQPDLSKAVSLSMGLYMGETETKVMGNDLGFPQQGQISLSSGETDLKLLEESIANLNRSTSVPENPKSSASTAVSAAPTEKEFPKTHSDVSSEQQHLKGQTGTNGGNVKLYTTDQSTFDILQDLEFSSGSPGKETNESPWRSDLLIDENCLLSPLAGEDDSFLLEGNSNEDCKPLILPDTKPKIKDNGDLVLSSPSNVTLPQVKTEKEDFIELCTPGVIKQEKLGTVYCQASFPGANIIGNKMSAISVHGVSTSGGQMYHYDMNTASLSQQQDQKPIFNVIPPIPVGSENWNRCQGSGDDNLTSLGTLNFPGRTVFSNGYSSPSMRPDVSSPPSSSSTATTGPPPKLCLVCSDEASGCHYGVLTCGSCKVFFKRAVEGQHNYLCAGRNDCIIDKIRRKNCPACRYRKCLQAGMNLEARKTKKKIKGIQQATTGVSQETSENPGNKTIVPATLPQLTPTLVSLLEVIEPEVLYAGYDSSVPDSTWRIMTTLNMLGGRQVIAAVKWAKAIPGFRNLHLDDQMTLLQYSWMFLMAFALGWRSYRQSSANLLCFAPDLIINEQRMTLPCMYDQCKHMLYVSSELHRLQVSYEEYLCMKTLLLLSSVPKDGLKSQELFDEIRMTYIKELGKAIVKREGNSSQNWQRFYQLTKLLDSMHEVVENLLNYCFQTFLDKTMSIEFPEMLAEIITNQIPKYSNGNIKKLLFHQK

[23] = system: Rattus norvegicus; test: Toxicity in Sprague-Dawley rat assessed as effect on horizontal movement at 3 mg/kg, po measured after 3 hrs for 1 hr; format: organism-based; design: dose 3 mg/kg, route oral; conditions: in vivo; how it was run: as §2
[24] = system: Rattus norvegicus; test: Decrease in restrained-stress induced […] release in plasma of po dosed Sprague-Dawley rat pretreated with compound for 3 hrs by radioimmunoassay; format: functional, organism-based
How it was run: (§4)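 Rats orally pretreated, then restrained for 10 min to induce stress. Plasma ACTH measured and compared with vehicle/no-stress and vehicle/stress groups.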

[25] = Ratio of drug level in brain to plasma of rat at 1 mg/kg, iv; format: ADME, organism-based; design: dose 1 mg/kg, route intravenous; conditions: read-out: BPR
How it was run: (§5)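 Rat pharmacokinetics: compounds given iv (1 or 3 mg/kg) and po (5 or 10 mg/kg) in 2% Vitamin E TPGS (tocopheryl polyethylene glycol 1000 succinate). Plasma sampled over 24 h for Cmax, Tmax, AUC0–24 h, T1/2, clearance, Vss and oral bioavailability. Brain to plasma ratio also measured.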

[26] = target: Corticotropin-releasing factor receptor 1 (Rattus norvegicus, UniProt P35353); test: Displacement of [125I]-sauvagine from rat CRF-1 receptor expressed in rat cortical membrane after 2 hrs by scintillation counting; format: cell membranes
Corticotropin-releasing factor receptor 1 (Rattus norvegicus, UniProt P35353), sequence (P35353 whole entry): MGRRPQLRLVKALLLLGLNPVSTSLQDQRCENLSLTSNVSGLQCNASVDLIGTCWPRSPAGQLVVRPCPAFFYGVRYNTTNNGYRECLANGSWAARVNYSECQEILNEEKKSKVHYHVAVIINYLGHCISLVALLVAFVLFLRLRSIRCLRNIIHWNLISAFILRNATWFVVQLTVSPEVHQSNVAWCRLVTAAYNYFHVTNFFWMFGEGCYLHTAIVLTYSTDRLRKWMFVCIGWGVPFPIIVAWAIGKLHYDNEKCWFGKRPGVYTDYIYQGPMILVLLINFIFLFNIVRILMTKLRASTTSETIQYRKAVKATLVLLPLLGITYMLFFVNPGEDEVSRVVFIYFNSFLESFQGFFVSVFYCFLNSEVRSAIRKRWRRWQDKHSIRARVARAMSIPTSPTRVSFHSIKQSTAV
How it was run: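 Displacement of [125I]-sauvagine binding from rat cortical membrane homogenate with increasing compound concentrations; Ki derived.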

[27] = target: Histamine H3 receptor (Homo sapiens) (UniProt Q9Y5N1); test: Inhibition of Histamine H3 receptor at 4 uM; how it was run: as §3
[28] = Tmax in rat at 1 mg/kg, iv; format: ADME, organism-based; design: dose 1 mg/kg, route intravenous; conditions: in vivo; how it was run: as §5
[29] = Inhibition of phosphodiesterase 3 at 4 uM; how it was run: as §1
[30] = target: Somatostatin receptor (Homo sapiens) (UniProt P35346+P30874+P31391+P30872+P32745); test: Inhibition of somatostatin at 4 uM; how it was run: as §1
[31] = Inhibition of galanin receptor at 4 uM; how it was run: as §1
[32] = Inhibition of GABA-A at 4 uM; how it was run: as §3
[33] = target: Oxytocin receptor (Homo sapiens) (UniProt P30559); test: Inhibition of Oxytocin receptor at 4 uM; how it was run: as §1
Oxytocin receptor (Homo sapiens), sequence (P30559 whole entry): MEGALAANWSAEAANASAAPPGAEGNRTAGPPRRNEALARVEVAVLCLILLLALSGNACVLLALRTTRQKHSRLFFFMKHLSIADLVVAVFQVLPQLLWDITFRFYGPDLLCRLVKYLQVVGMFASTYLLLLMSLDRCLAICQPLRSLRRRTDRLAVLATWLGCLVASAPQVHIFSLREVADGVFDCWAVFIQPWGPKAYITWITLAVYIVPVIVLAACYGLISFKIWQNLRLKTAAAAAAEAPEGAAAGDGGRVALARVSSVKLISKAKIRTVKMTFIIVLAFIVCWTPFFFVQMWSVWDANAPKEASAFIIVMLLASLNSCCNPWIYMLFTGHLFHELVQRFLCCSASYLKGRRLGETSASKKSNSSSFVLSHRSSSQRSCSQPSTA

[34] = system: Rattus norvegicus; test: Decrease in restrained-stress induced […] release in plasma of Sprague-Dawley rat at 10 mg/kg, po pretreated with compound for 3 hrs by radioimmunoassay; format: functional, organism-based; design: dose 10 mg/kg; how it was run: as §4
[35] = target: Gastrin/cholecystokinin type B receptor (Homo sapiens) (UniProt P32239); test: Inhibition of cholecystokinin CCKB receptor at 4 uM; how it was run: as §1
Gastrin/cholecystokinin type B receptor (Homo sapiens), sequence (P32239 whole entry): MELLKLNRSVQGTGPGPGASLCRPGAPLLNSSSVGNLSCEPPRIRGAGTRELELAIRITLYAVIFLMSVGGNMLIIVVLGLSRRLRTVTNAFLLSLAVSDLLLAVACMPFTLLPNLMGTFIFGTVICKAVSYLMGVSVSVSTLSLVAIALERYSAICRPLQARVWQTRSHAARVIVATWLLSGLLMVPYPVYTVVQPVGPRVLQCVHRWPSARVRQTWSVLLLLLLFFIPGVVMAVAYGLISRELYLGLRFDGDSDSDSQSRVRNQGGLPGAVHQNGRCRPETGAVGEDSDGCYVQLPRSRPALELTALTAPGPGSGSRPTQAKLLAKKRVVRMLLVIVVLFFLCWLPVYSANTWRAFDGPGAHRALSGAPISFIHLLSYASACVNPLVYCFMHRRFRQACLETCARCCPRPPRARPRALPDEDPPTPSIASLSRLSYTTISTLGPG

[36] = Inhibition of adenosine transporter at 4 uM; how it was run: as §1

Q: For `CCC(CC)Nc1nc(C)c(-c2ccc(OC(F)(F)F)cc2OC)nc1OC`, which fraction unbound [1] is on record?
A: 0.008

Q: And the Ki [2]?
A: 1 nM

Q: What about the IC50 [3] of the same compound?
A: 93 nM

Q: And the inhibition [4]?
A: > 16%

Q: And the inhibition [5]?
A: > 16%

Q: And the Activity [6]?
A: Active

Q: And the Activity [7]?
A: Non-toxic

Q: And the inhibition [8]?
A: > 16%

Q: And the inhibition [9]?
A: > 16%

Q: And the inhibition [10]?
A: > 16%

Q: What about the inhibition [11] of the same compound?
A: > 16%

Q: And the inhibition [12]?
A: > 16%

Q: What about the inhibition [13] of the same compound?
A: > 16%

Q: What about the inhibition [14] of the same compound?
A: > 16%

Q: And the inhibition [15]?
A: > 16%

Q: What about the inhibition [16] of the same compound?
A: > 16%

Q: And the inhibition at 3 µM [17]?
A: 17%

Q: What about the AUC [18] of the same compound?
A: 4499 ng·h/mL

Q: What about the inhibition [19] of the same compound?
A: > 16%

Q: What about the inhibition [20] of the same compound?
A: > 16%

Q: What about the inhibition [21] of the same compound?
A: inactive

Q: What about the inhibition [22] of the same compound?
A: > 16%

Q: What about the Activity [23] of the same compound?
A: Non-toxic

Q: What about the Activity [24] of the same compound?
A: Dose-dependent effect

Q: What about the Kp [25] of the same compound?
A: 5.4

Q: And the Ki [26]?
A: 9.8 nM

Q: What about the inhibition [27] of the same compound?
A: > 16%

Q: What about the Tmax [28] of the same compound?
A: 4 h

Q: What about the inhibition [29] of the same compound?
A: > 16%

Q: And the inhibition [30]?
A: > 16%

Q: What about the inhibition [31] of the same compound?
A: > 16%

Q: And the inhibition [32]?
A: > 16%

Q: What about the inhibition [33] of the same compound?
A: > 16%

Q: And the Activity [34]?
A: Active

Q: What about the inhibition [35] of the same compound?
A: > 16%

Q: And the inhibition [36]?
A: > 16%
